Converted amounts (≈) assume the structure as drawn.
Legend:
Escherichia coli [1] = assay: Minimal inhibitory activity against the Escherichia coli (EC14); assay type: functional
Method in brief: (§1)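 Agar dilution: compounds diluted in 0.1 M phosphate buffer pH 7.0, incorporated into Mueller-Hinton agar with 1% Bacto-Supplement C at 50 °C. Overnight cultures diluted to ~1×10^4 cells/µL, 1 µL spotted onto plates; incubated overnight at 35 °C in ambient air. MIC = lowest concentration preventing visible growth.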

Escherichia coli [2] = assay: Minimal inhibitory activity against the E. coli(TEM beta lactamase containing); assay type: functional; method in brief: as §1
Enterobacter cloacae [3] = assay: Minimal inhibitory activity against the Enterobacter cloacae (265A beta lactamase containing); assay type: functional; method in brief: as §1
Enterobacter cloacae [4] = assay: Minimal inhibitory activity against the Enterobacter cloacae (EB5); assay type: functional; method in brief: as §1
Haemophilus influenzae = assay: Minimal inhibitory activity against the Haemophilus influenzae (C.L); assay type: functional; method in brief: as §1
Klebsiella [5] = assay: Minimal inhibitory activity against the Klebsiella(KAE beta lactamase containing); assay type: functional; method in brief: as §1
Klebsiella [6] = assay: Minimal inhibitory activity against the Klebsiella (X26); assay type: functional; method in brief: as §1
Morganella morganii = assay: Minimal inhibitory activity against the Proteus morganii (PR15); assay type: functional; method in brief: as §1
Pseudomonas aeruginosa = assay: Minimal inhibitory activity against the Pseudomonas aeruginosa (X528); assay type: functional; method in brief: as §1
Providencia rettgeri = assay: Minimal inhibitory activity against the Proteus rettgeri (C24); assay type: functional; method in brief: as §1
Salmonella = assay: Minimal inhibitory activity against the Salmonella (X514); assay type: functional; method in brief: as §1
[7] = test system: Staphylococcus epidermidis; assay: Minimal inhibitory activity against the Staphylococcus epidermidis (222); assay type: functional; method in brief: as §1
Staphylococcus aureus = assay: Minimal inhibitory activity against the Staphylococcus aureus (X1.1); assay type: functional; method in brief: as §1
Streptococcus pneumoniae = assay: Minimal inhibitory activity against the Streptococcus pneumoniae (PARK); assay type: functional; method in brief: as §1
Streptococcus pyogenes = assay: Minimal inhibitory activity against the Streptococcus pyogenes (C203); assay type: functional; method in brief: as §1
Enterobacter cloacae [8] = assay: Truncation of the zone of inhibition was graded for Enterobacter cloacae EB17 on a 30 ug disk of test compound; assay type: functional
Method in brief: (§2)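 Cefoxitin disk approximation: Mueller-Hinton agar swab-inoculated with ~1×10^8 cells/mL of inducible Enterobacter strains; 30 µg test-compound disks plus 30 µg cefoxitin disks placed ~15 mm from their edge. Overnight at 35 °C in ambient air; truncation of inhibition zone on cefoxitin-proximal side graded as a measure of induced β-lactamase effect.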

Enterobacter cloacae [9] = assay: Truncation of the zone of inhibition was graded for Enterobacter cloacae EB5 on a 30 ug disk of test compound; assay type: functional; method in brief: as §2
Enterobacter cloacae [10] = assay: Truncation of the zone of inhibition was graded for Enterobacter cloacae EB57 on a 30 ug disk of test compound; assay type: functional; method in brief: as §2
[11] = Half-life was evaluated for pharmacokinetic data in rats; assay type: ADME, organism-based; conditions: rat, in vivo
Method in brief: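 Male Sprague-Dawley rats, single 20 mg/kg intravenous dose in saline via indwelling jugular vein cannula; serial blood sampling from the same cannula over 4 h. Plasma levels measured by agar well diffusion bioassay with E. coli ATCC 4157 (detection limit ≤0.80 µg/mL). Half-life calculated as 0.693/β, β being the terminal slope of the plasma concentration–time curve.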

Rattus norvegicus = organism: Rattus norvegicus; assay: Urinary recovery was evaluated for pharmacokinetic data in rats; assay type: organism-based; conditions: Urine
Method in brief: (§3)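 Male Sprague-Dawley rats given 20 mg/kg IV in saline via indwelling jugular vein cannula; serial blood sampling through cannula, plasma and urine collected over 4 h. Drug levels by agar well diffusion bioassay with E. coli ATCC 4157 (detection limit ≤0.80 μg/mL). Half-life = 0.693/β from terminal plasma slope; urinary recovery as percent of administered dose.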

[12] = Half-life was evaluated for pharmacokinetic data in rats.; assay type: ADME, organism-based; conditions: rat, in vivo; method in brief: as §3

| Structure (SMILES) | MIC (Escherichia coli [1]) | MIC (Escherichia coli [2]) | MIC (Enterobacter cloacae [3]) | MIC (Enterobacter cloacae [4]) | MIC (Haemophilus influenzae) | MIC (Klebsiella [5]) | MIC (Klebsiella [6]) | MIC (Morganella morganii) | MIC (Pseudomonas aeruginosa) | MIC (Providencia rettgeri) | MIC (Salmonella) | MIC [7] | MIC (Staphylococcus aureus) | MIC (Streptococcus pneumoniae) | MIC (Streptococcus pyogenes) | Zone diameter (Enterobacter cloacae [8]) | Zone diameter (Enterobacter cloacae [9]) | Zone diameter (Enterobacter cloacae [10]) | Recovery (Rattus norvegicus) | other results |
| --- | --- | --- | --- | --- | --- | --- | --- | --- | --- | --- | --- | --- | --- | --- | --- | --- | --- | --- | --- | --- |
| CO/N=C(\C(=O)N[C@@H]1C(=O)N2C(C(=O)[O-])=C([n+]3cccc4c3CCCC4)CC[C@H]12)c1csc(N)n1 | 0.125 µg/mL (≈ 0.252 µM) | 1 µg/mL (≈ 2.01 µM) | 2 µg/mL (≈ 4.03 µM) | 0.25 µg/mL (≈ 0.503 µM) | 0.5 µg/mL (≈ 1.01 µM) | 16 µg/mL (≈ 32.2 µM) | 0.125 µg/mL (≈ 0.252 µM) | 1 µg/mL (≈ 2.01 µM) | 128 µg/mL (≈ 258 µM) | 4 µg/mL (≈ 8.06 µM) | 0.125 µg/mL (≈ 0.252 µM) | 8 µg/mL (≈ 16.1 µM) | 2 µg/mL (≈ 4.03 µM) | 0.06 µg/mL (≈ 0.121 µM) | 0.06 µg/mL (≈ 0.121 µM) | – | – | – | – | – |
| CO/N=C(\C(=O)N[C@@H]1C(=O)N2C(C(=O)[O-])=C(C[n+]3ccccc3)CS[C@H]12)c1csc(N)n1 | – | – | – | – | – | – | – | – | – | – | – | – | – | – | – | 30 mm | 30 mm | 30 mm | – | – |
| Cc1cc[n+](C2=C(C(=O)[O-])N3C(=O)[C@@H](NC(=O)/C(=N\OCc4ccccc4)c4csc(N)n4)[C@H]3CC2)cc1C | 2 µg/mL (≈ 3.66 µM) | 1 µg/mL (≈ 1.83 µM) | 8 µg/mL (≈ 14.6 µM) | 4 µg/mL (≈ 7.32 µM) | 0.125 µg/mL (≈ 0.229 µM) | 128 µg/mL (≈ 234 µM) | 0.06 µg/mL (≈ 0.11 µM) | 2 µg/mL (≈ 3.66 µM) | 128 µg/mL (≈ 234 µM) | 8 µg/mL (≈ 14.6 µM) | 1 µg/mL (≈ 1.83 µM) | 2 µg/mL (≈ 3.66 µM) | 1 µg/mL (≈ 1.83 µM) | 0.015 µg/mL (≈ 0.0274 µM) | 0.03 µg/mL (≈ 0.0549 µM) | – | – | – | – | – |
| CO/N=C(\C(=O)N[C@@H]1C(=O)N2C(C(=O)[O-])=C(C[n+]3ccccc3)CC[C@H]12)c1csc(N)n1 | – | – | – | – | – | – | – | – | – | – | – | – | – | – | – | 35 mm | 26 mm | 26 mm | 87.9% | half-life [11]: 22.9 min |
| CO/N=C(\C(=O)N[C@@H]1C(=O)N2C(C(=O)[O-])=C([n+]3ccccc3)CC[C@H]12)c1csc(N)n1 | 0.06 µg/mL (≈ 0.136 µM) | 0.06 µg/mL (≈ 0.136 µM) | 2 µg/mL (≈ 4.52 µM) | 0.125 µg/mL (≈ 0.283 µM) | 0.5 µg/mL (≈ 1.13 µM) | 8 µg/mL (≈ 18.1 µM) | 0.03 µg/mL (≈ 0.0678 µM) | 0.25 µg/mL (≈ 0.565 µM) | 128 µg/mL (≈ 289 µM) | 0.5 µg/mL (≈ 1.13 µM) | 0.03 µg/mL (≈ 0.0678 µM) | 8 µg/mL (≈ 18.1 µM) | 4 µg/mL (≈ 9.04 µM) | 0.03 µg/mL (≈ 0.0678 µM) | 0.03 µg/mL (≈ 0.0678 µM) | 30 mm | 30 mm | 31 mm | 82.6% | half-life [12]: 21.2 min |
